Results from ChEMBL document CHEMBL1212842, “Substrate specificity and inhibitory study of human airway trypsin-like protease” (Bioorg Med Chem, 2010).
Where a SMILES comes first, the peptide text is derived from it. [ ]: non-standard residue; d: D form. The star is where a group is joined. NH(3-CONH2-4-NO2-Ph) = NC(=O)c1cc(N*)ccc1[N+](=O)[O-]; AMC = Cc1cc(=O)oc2cc(N*)ccc12; 2Abz = Nc1ccccc1C(=O)O; Boc = CC(C)(C)OC(=O)*

Assays:
Bos taurus [1] = organism: Bos taurus; assay: Ratio of Kcat to Km for bovine trypsin by FRET assay
Homo sapiens [2] = organism: Homo sapiens; assay: Ratio of Kcat to Km for human tryptase by FRET assay
Bos taurus [3] = organism: Bos taurus; assay: Activity at bovine trypsin by FRET assay
Homo sapiens [4] = organism: Homo sapiens; assay: Activity at human tryptase by FRET assay
[5] = Inhibition of bovine trypsin by FRET assay; parameters: species or system Bos taurus
[6] = Inhibition of human tryptase by FRET assay
[7] = target: T1, Transmembrane protease serine 11D (Homo sapiens, UniProt O60235); assay: Inhibition of human HAT by FRET assay
T1 sequence (O60235 whole entry): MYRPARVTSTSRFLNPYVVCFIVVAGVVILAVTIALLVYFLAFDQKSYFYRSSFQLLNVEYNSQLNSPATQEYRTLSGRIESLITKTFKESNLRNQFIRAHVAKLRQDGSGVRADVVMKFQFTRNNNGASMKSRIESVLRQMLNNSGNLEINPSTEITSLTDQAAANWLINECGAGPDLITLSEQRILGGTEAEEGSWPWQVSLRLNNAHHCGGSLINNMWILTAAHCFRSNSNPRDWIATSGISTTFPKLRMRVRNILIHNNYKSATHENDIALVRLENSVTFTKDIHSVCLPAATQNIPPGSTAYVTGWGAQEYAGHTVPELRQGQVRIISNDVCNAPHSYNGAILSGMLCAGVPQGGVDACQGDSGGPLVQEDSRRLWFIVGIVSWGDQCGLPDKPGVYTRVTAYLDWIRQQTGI
How it was run: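 Inhibitor at increasing concentrations (0–100 nM) was preincubated for 60 min with enzyme (20 nM) in Tris-HCl, pH 7.8. Chromogenic substrate (1.8–100 µM) was then added and absorbance was followed over time. For HAT, the substrate was an ABZ/ANB-labelled tetrapeptide. Ki was calculated from the initial velocities of hydrolysis.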

[8] = target: T2, Suppressor of tumorigenicity 14 protein (Homo sapiens, UniProt Q9Y5Y6); assay: Inhibition of human matriptase by FRET assay
T2 sequence (Q9Y5Y6 whole entry): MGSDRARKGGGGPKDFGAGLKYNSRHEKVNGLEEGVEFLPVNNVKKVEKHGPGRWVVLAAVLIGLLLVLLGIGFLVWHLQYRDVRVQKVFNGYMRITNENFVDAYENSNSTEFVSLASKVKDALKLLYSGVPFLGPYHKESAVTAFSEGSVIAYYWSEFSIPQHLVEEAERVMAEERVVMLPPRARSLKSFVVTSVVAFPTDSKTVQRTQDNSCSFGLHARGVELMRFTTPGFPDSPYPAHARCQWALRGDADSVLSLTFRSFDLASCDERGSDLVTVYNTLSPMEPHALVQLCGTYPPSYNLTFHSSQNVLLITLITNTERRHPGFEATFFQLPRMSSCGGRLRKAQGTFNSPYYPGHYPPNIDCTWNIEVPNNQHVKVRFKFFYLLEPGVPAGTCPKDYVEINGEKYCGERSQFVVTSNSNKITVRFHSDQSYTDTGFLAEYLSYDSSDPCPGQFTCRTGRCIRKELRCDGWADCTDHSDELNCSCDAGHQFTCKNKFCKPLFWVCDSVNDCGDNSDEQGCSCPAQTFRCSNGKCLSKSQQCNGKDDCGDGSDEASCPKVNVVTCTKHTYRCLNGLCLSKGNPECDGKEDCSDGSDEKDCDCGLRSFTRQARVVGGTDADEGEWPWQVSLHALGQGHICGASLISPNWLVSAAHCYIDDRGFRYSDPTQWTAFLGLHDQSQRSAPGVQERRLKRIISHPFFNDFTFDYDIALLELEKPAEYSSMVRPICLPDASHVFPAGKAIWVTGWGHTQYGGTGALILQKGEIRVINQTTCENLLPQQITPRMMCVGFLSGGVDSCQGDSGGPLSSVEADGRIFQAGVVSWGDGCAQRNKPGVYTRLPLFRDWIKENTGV

[9] = substrate: N=C(N)NCCC[C@H](NC(=O)c1ccccc1N)C(=O)N[C@@H](CCC(N)=O)C(=O)N[C@@H](CC(=O)O)C(=O)N[C@@H](CCCNC(=N)N)C(=O)Nc1ccc([N+](=O)[O-])c(C(N)=O)c1; assay: (§1) Ratio of Kcat to Km for human HAT by FRET assay
[10] = substrate: Cc1cc(=O)oc2cc(NC(=O)[C@H](CCCNC(=N)N)NC(=O)[C@H](CO)NC(=O)[C@H](Cc3ccccc3)NC(=O)OC(C)(C)C)ccc12; assay: as §1
[11] = substrate: N=C(N)NCCC[C@H](NC(=O)c1ccccc1N)C(=O)N[C@@H](CCC(N)=O)C(=O)N[C@@H](CC(=O)O)C(=O)N[C@@H](CCCCN)C(=O)Nc1ccc([N+](=O)[O-])c(C(N)=O)c1; assay: as §1
[12] = substrate: N=C(N)NCCC[C@H](NC(=O)c1ccccc1N)C(=O)N[C@@H](CCC(N)=O)C(=O)N[C@@H](CC(=O)O)C(=O)N[C@@H](CCCNC(=N)N)C(=O)Nc1ccc([N+](=O)[O-])c(C(N)=O)c1; assay: (§2) Activity at human HAT by FRET assay
[13] = substrate: Cc1cc(=O)oc2cc(NC(=O)[C@H](CCCNC(=N)N)NC(=O)[C@H](CO)NC(=O)[C@H](Cc3ccccc3)NC(=O)OC(C)(C)C)ccc12; assay: as §2
[14] = substrate: N=C(N)NCCC[C@H](NC(=O)c1ccccc1N)C(=O)N[C@@H](CCC(N)=O)C(=O)N[C@@H](CC(=O)O)C(=O)N[C@@H](CCCCN)C(=O)Nc1ccc([N+](=O)[O-])c(C(N)=O)c1; assay: as §2
[15] = substrate: N=C(N)NCCC[C@H](NC(=O)c1ccccc1N)C(=O)N[C@@H](CCC(N)=O)C(=O)N[C@@H](CC(=O)O)C(=O)N[C@@H](CCCNC(=N)N)C(=O)Nc1ccc([N+](=O)[O-])c(C(N)=O)c1; assay: (§3) Ratio of Kcat to Km for human matriptase by FRET assay
[16] = substrate: Cc1cc(=O)oc2cc(NC(=O)[C@H](CCCNC(=N)N)NC(=O)[C@H](CO)NC(=O)[C@H](Cc3ccccc3)NC(=O)OC(C)(C)C)ccc12; assay: as §3
[17] = substrate: N=C(N)NCCC[C@H](NC(=O)c1ccccc1N)C(=O)N[C@@H](CCC(N)=O)C(=O)N[C@@H](CC(=O)O)C(=O)N[C@@H](CCCCN)C(=O)Nc1ccc([N+](=O)[O-])c(C(N)=O)c1; assay: as §3
[18] = substrate: N=C(N)NCCC[C@H](NC(=O)c1ccccc1N)C(=O)N[C@@H](CCC(N)=O)C(=O)N[C@@H](CC(=O)O)C(=O)N[C@@H](CCCNC(=N)N)C(=O)Nc1ccc([N+](=O)[O-])c(C(N)=O)c1; assay: (§4) Activity at human matriptase by FRET assay
[19] = substrate: Cc1cc(=O)oc2cc(NC(=O)[C@H](CCCNC(=N)N)NC(=O)[C@H](CO)NC(=O)[C@H](Cc3ccccc3)NC(=O)OC(C)(C)C)ccc12; assay: as §4
[20] = substrate: N=C(N)NCCC[C@H](NC(=O)c1ccccc1N)C(=O)N[C@@H](CCC(N)=O)C(=O)N[C@@H](CC(=O)O)C(=O)N[C@@H](CCCCN)C(=O)Nc1ccc([N+](=O)[O-])c(C(N)=O)c1; assay: as §4

## Cc1cc(=O)oc2cc(NC(=O)[C@H](CCCNC(=N)N)NC(=O)[C@H](CO)NC(=O)[C@H](Cc3ccccc3)NC(=O)OC(C)(C)C)ccc12 (Boc-Phe-Ser-Arg-{AMC})
Bos taurus [1]
  kcat/Km: 442 ×10³ /M/s
Homo sapiens [2]
  kcat/Km: 276 ×10³ /M/s
Bos taurus [3]
  Km: 16.5 µM
  kcat: 72.3 ×10⁻¹ /s
Homo sapiens [4]
  Km: 19.4 µM
  kcat: 53.6 ×10⁻¹ /s

## N=C(N)NCCC[C@H](NC(=O)c1ccccc1N)C(=O)N[C@@H](CCC(N)=O)C(=O)N[C@@H](CC(=O)O)C(=O)N[C@@H](CCCCN)C(=O)Nc1ccc([N+](=O)[O-])c(C(N)=O)c1 (H-[2Abz]RQDK-{NH(3-CONH2-4-NO2-Ph)})
Bos taurus [1]
  kcat/Km: 0.1 ×10³ /M/s
Homo sapiens [2]
  kcat/Km: 6.7 ×10³ /M/s
Bos taurus [3]
  Km: 1840 µM
  kcat: 0.8 ×10⁻¹ /s
Homo sapiens [4]
  Km: 269 µM
  kcat: 11.8 ×10⁻¹ /s

## N=C(N)NCCC[C@H](NC(=O)[C@H](CC(=O)O)NC(=O)[C@H](CCC(N)=O)NC(=O)[C@H](CCCNC(=N)N)NC(=O)c1ccccc1N)C(=O)O (H-[2Abz]RQDR-OH)
[5]
  Ki: 3930 nM
[6]
  Ki: 2130 nM
[7]
  Ki: 54.3 nM
[8]
  Ki: 973 nM

## N=C(N)NCCC[C@H](NC(=O)c1ccccc1N)C(=O)N[C@@H](CCC(N)=O)C(=O)N[C@@H](CC(=O)O)C(=O)N[C@@H](CCCNC(=N)N)C(=O)Nc1ccc([N+](=O)[O-])c(C(N)=O)c1 (H-[2Abz]RQDR-{NH(3-CONH2-4-NO2-Ph)})
Bos taurus [1]
  kcat/Km: 0.2 ×10³ /M/s
Homo sapiens [2]
  kcat/Km: 27.4 ×10³ /M/s
Bos taurus [3]
  Km: 1120 µM
  kcat: 1.4 ×10⁻¹ /s
Homo sapiens [4]
  Km: 155 µM
  kcat: 42.2 ×10⁻¹ /s

B1: Transmembrane protease serine 11D (Homo sapiens), O60235 (protein)
chain: T1 sequence (O60235 whole entry)
[9]
  kcat/Km: 454 ×10³ /M/s
[10]
  kcat/Km: 58.2 ×10³ /M/s
[11]
  kcat/Km: 195 ×10³ /M/s
[12]
  Km: 25.4 µM
  kcat: 115 ×10⁻¹ /s
[13]
  Km: 43.6 µM
  kcat: 25.4 ×10⁻¹ /s
[14]
  Km: 12.3 µM
  kcat: 24.1 ×10⁻¹ /s

B2: Suppressor of tumorigenicity 14 protein (Homo sapiens), Q9Y5Y6 (protein)
chain: T2 sequence (Q9Y5Y6 whole entry)
[15]
  kcat/Km: 98.4 ×10³ /M/s
[16]
  kcat/Km: 356 ×10³ /M/s
[17]
  kcat/Km: 23.1 ×10³ /M/s
[18]
  Km: 68.5 µM
  kcat: 67.4 ×10⁻¹ /s
[19]
  Km: 12.1 µM
  kcat: 42.8 ×10⁻¹ /s
[20]
  Km: 70.6 µM
  kcat: 16.3 ×10⁻¹ /s
